This passage reports cytotoxicity results from ChEMBL document CHEMBL4513216, “Probing the Open Global Health Chemical Diversity Library for Multistage-Active Starting Points for Next-Generation Antimalarials” (ACS Infect Dis, 2020).

The data set is described as follows: Toxicity liver stage against HepG2, at 10uM. Format: cell-based. The note with it: human, HepG2-A16-CD81EGFP cells; read-out: INHIBITION
On the set-up: test concentration 10 uM, cell line HepG2-A16-CD81EGFP. Put shortly:
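Uninfected HepG2-A16-CD81EGFP cells, 3 × 10^3 per well, 1536-well, plated on prespotted compound at 10 μM final, parasite-free screening media added to match infected plates; puromycin 10 μM positive, DMSO 0.5% negative; run in parallel with 48 h PbLuc assay at 37 °C, 5% CO2; viability by CellTiter-Glo luminescence, normalized to controls.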
With `O=C(c1ccsc1)N1CCC(c2nnc(C3CC3)o2)CC1`, the cytotoxicity at 10 µM is 12.3%. In the case of `COC1(CNC(=O)c2ccoc2)CCSC1` (stereo unspecified), the cytotoxicity at 10 µM was -10.8%. For `O=C(NCCn1ccc(-c2ccccn2)n1)C1CCC1` the value was 4.23%; for `COC1CCN(c2ccc(NC(=O)Cn3cccc3)cc2)CC1`, 2.99%; for `Cc1cc(C(=O)N2CCCC3(COCCN(c4ccccc4)C3)C2)[nH]n1` (stereo unspecified), -1.56%. Take `C[C@H]1C[C@H]2CN(C(=O)c3cccc4c3OCCO4)CC[C@H]2O1`: the cytotoxicity at 10 µM was -0.91%. For `O=C1CC(c2ccccc2Br)c2sc(N3CCOCC3)nc2N1` (stereo unspecified) the value was 9.4%; for `COc1cccc(-c2ccnc3nc(N4CCCCC4)[nH]c(=O)c23)c1`, 7.97%. The value for `COc1ccc(-c2noc(C(=O)NCCN3CCCCC3)n2)cc1OC` was -6.24%; that for `CC(C)N(C)Cc1nnc2n1CCCN(C(=O)c1ccco1)C2` was -1.17%; that for `CC(Nc1ncnc2c1NC(=O)CN2)c1ccccn1` (stereo unspecified) was 7.66%. The value for `O=C(Cc1ccc(Cl)cc1)N[C@@H]1CCC[C@@H](O)[C@@H]1O` was 2.3%; that for `CN(CCc1ccccc1)Cc1c(C2CC2)[nH]c2ncccc12` was 0.145%; that for `Cc1ccnc(C2CN(Cc3ccc(-c4ccccc4C(=O)O)o3)C2)n1` was 2.51%. For the compound `CC(C)CCN1CCCC12Cc1ccccc1CNC2=O` (stereo unspecified), the cytotoxicity at 10 µM was found to be 7.61%. The value for `CCc1nnsc1C(=O)NCCc1nnc2n1CCC2` was 3.16%. For `Cc1cc(CN2CCN(Cc3ccc(C#N)cc3OC(F)F)CC2)no1` the value was 1.81%; for `Cc1ccc(O)c(C(=O)NCCCS(=O)(=O)Cc2ccccc2)c1`, 33.6%. The value for `CCN(Cc1ccoc1)C(=O)c1ccncc1O` was 6.85%; that for `Cc1cccc(C(=O)N(CCCO)S(=O)(=O)c2cccs2)c1` was 8.01%.

Take `CC(=O)C(Cc1ccccc1)NC(=O)CSc1nccn1C1CC1` (stereo unspecified): the cytotoxicity at 10 µM amounted to 5.22%. For `CC(C)Oc1ccc(CNC(=O)C2CCC(=O)N2)cn1` (stereo unspecified) the value was 10.5%; for `Cc1cc(CN(C)C(=O)NCc2ccco2)no1`, 1.58%; for `Cc1ccc(CNc2ccc(N3CCC(CO)CC3)cn2)o1`, 19.1%. As for `O=C(NC1CCN(C2CC2)C1)c1cn(-c2ccc(F)cc2)nn1` (stereo unspecified), the cytotoxicity at 10 µM was -2.25%. Regarding `CCc1[nH]c(C2(N)CCCC2)nc(=O)c1C`, the cytotoxicity at 10 µM is -1.29%.

As to `CCCC(=O)NCc1ccc(N2CCCCC2)cc1`, the cytotoxicity at 10 µM is 3.54%. The value for `Cc1cc(C)n(CC(=O)N(CC2CN(C)CCO2)c2nccs2)n1` (stereo unspecified) was -5.85%; that for `COc1c(CNCc2cccc(CN3CCOCC3)c2)c(C)nn1C` was 11.1%; that for `CC(=O)c1cccc(NC(=O)CN2CCCCC2C)c1` (stereo unspecified) was -0.684%.

With `Cc1cc(C)n(-c2cncc(N3CCN(C(=O)C(C)C)CC3)n2)n1`, the cytotoxicity at 10 µM was -2.9%. The value for `Cc1csc(CNC(=O)NC2CCCc3c2cnn3CCO)n1` (stereo unspecified) was 13.7%; that for `COc1cc(NC(=O)c2ccc(C)c(F)c2)c(C(=O)N(C)C)cc1OC` was 2.82%. For `CC(C)c1nnc(CNCC2CCCN2c2cccnn2)o1` (stereo unspecified) the value was 1.05%; for `CC1(C)CN(CC(F)(F)F)CCN1CC(=O)NC1CC1`, 12.5%. For `O=C(NC1CCN(C(=O)C2CCCCC2)C1)c1ccncc1Cl` (stereo unspecified) the value was 10.4%; for `Cc1[nH]ccc1C(=O)N1CCCN1C(=O)OC(C)(C)C`, -6.49%. For the compound `Cc1noc(C(C)SCc2ccccn2)n1` (stereo unspecified), the cytotoxicity at 10 µM was -6.67%. Take `Cn1ccnc1-c1cccc(NC(=O)NCCN2CCOCC2)c1`: the cytotoxicity at 10 µM is -7.85%. The value for `CCc1nc(C2CCCN2CC(=O)Nc2c(C)nn(C)c2C)no1` (stereo unspecified) was -31.4%; that for `Cc1csc(N2CCN(CCc3ccccn3)CC2C)n1` (stereo unspecified) was -8.81%. As to `COc1nn(C)c2c1CCCN(C(=O)c1c[nH]cn1)C2`, the cytotoxicity at 10 µM was -100%. The value for `CN(Cc1cccnc1)C[C@H]1OC[C@@H]2CCN(c3ncccn3)C[C@@H]21` was -108%. For `CN(C)C(=O)N1C[C@@H]2COC[C@]2(CNS(C)(=O)=O)C1` the value was -1.47%; for `Cc1nc[nH]c1CN1CCN(C(=O)C2CC2)[C@H]2CS(=O)(=O)C[C@H]21`, 0.855%. For `Cn1c(CN2CC[C@](C)(O)C(C)(C)C2)cc2ccccc21` the value was -3.6%; for `COc1ccc(C(=O)C2CCCN(Cc3cnn(C)c3C)C2)c(OC)c1` (stereo unspecified), -8.85%; for `O=C(c1ccc(C2CCCO2)s1)N1CCCOCC1` (stereo unspecified), -0.256%.

For the compound `O=C1CCCN1c1cccc(N2CCC(NCCc3cscn3)CC2)c1`, the cytotoxicity at 10 µM was -26%.

With `Cc1ccc(C(=O)N2C[C@H](NS(C)(=O)=O)[C@@H](C(C)C)C2)cc1F`, the cytotoxicity at 10 µM was -2.36%. Regarding `CC(C)N1CC2(CCCN(c3ncc(Cl)cc3F)C2)CCC1=O` (stereo unspecified), the cytotoxicity at 10 µM worked out at 12.2%.

On to `O=S(=O)(NCCn1cc(C2CCOC2)nn1)c1ccc(Cl)cc1` (stereo unspecified), for which the cytotoxicity at 10 µM is -4.89%.

As for `CS(=O)(=O)CCc1ncnn1-c1ccc(F)c(Cl)c1`, the cytotoxicity at 10 µM is -4.56%.

Turning to `CC(C)C1CN(C(=O)c2cc(C3CC3)n[nH]2)CCC(=O)N1CC1CC1` (stereo unspecified), the cytotoxicity at 10 µM was -9.55%.

As to `N#Cc1cccc(N2CCC3(CC2)Nc2ccccc2NC3=O)n1`, the cytotoxicity at 10 µM was 5.57%. For `CCN1CCC(CNc2nccc(C)n2)(N(C)C)CC1` the value was -0.51%; for `Cc1nc(CN(C)Cc2nc(-c3ccccc3)no2)co1`, -1.86%; for `CN(C)C(C(=O)N1CCC(c2ncc[nH]2)CC1)c1ccc2c(c1)OCO2` (stereo unspecified), 2.8%. For `CCc1[nH]c2c(CNc3cncc(C(=O)N(C)C)n3)cc(C)cc2c1C` the value was -10.2%; for `COc1cc(N(C)CCCn2nc(C)cc2C)ncn1`, 1.6%. Take `COc1cccc2c1OCC(CNC(=O)CNC(N)=O)C2` (stereo unspecified): the cytotoxicity at 10 µM is -2.93%. The value for `O=C(c1ccccn1)N1CCCC(c2nccn2CC2CCC2)C1` (stereo unspecified) was -22.4%.

In the case of `O=C(c1cccc(S(=O)(=O)NCCCc2ccco2)c1)N1CCOCC1`, the cytotoxicity at 10 µM was -23.6%. The value for `CN(C)C(=O)c1ccc2c(c1)N(C)C(CC(=O)NCCC(C)(C)C)CO2` (stereo unspecified) was -0.8%. For `Cc1n[nH]c(C)c1NC(=O)CN1CCCC1c1noc(C(C)C)n1` (stereo unspecified) the value was 6.45%; for `Cc1cccc(-c2noc(CN3CC(n4cccn4)C3)n2)c1`, -0.0158%. Turning to `COc1cc(CCC(=O)NC(C)C(=O)O)ccc1OCC(F)(F)F` (stereo unspecified), the cytotoxicity at 10 µM was -2.15%.

Regarding `CC(NC(=O)NCc1c(F)cccc1Cl)(C(=O)O)c1ccco1` (stereo unspecified), the cytotoxicity at 10 µM was -3.23%. For `CN(Cc1ccco1)C(=O)Nc1cc(C(F)(F)F)c[nH]c1=O` the value was 2.79%.

On to `CCn1ccnc1CN1CCN(CCOc2ccccc2C#N)CC1`, for which the cytotoxicity at 10 µM is -8.21%. As to `COc1ccc(OCCN2CCN(Cc3nccn3C)CC2)cc1`, the cytotoxicity at 10 µM is -6.25%. For `CCc1cnc(CN(C(C)=O)C2CCN(CCc3ccccn3)C2)o1` (stereo unspecified) the value was -2.72%. The value for `Cc1nc(C)n(C2CCCN(C(=O)c3ccnc(N(C)C)c3)C2)n1` (stereo unspecified) was -8.36%. The value for `Cc1nc(N2CCCN(C(=O)c3ccsc3)CC2)c2cnn(C)c2n1` was -10.8%. For the compound `CCC(C)N(CCOC)Cc1nc2c(cnn2C)c(=O)[nH]1` (stereo unspecified), the cytotoxicity at 10 µM is -12.4%. For `O=c1[nH]c(CCN2CCCC2Cn2cccn2)nc2ccccc12` (stereo unspecified), the cytotoxicity at 10 µM was -8.05%. For `O=C(NCCCN1CCCCC1)c1n[nH]c(=O)c2ccccc12`, the cytotoxicity at 10 µM is -30.9%. In the case of `COc1c(C2CCCN2C(=O)c2nccnc2N)c(C)nn1C` (stereo unspecified), the cytotoxicity at 10 µM was -5.55%. The value for `Cc1csc(N2CCCN(C(=O)Cc3cccs3)CC2)n1` was -6.87%; that for `Cc1nc(C)n(C2CCCN(C(=O)c3csc(C)n3)C2)n1` (stereo unspecified) was -18.7%; that for `COc1cc(C(=O)NS(=O)(=O)c2cccc(C#N)c2)ccc1C` was -9.29%.

As to `CC(C)(C)NC(=O)C1CSCN1S(=O)(=O)c1ccc(F)cc1` (stereo unspecified), the cytotoxicity at 10 µM came out at 0.65%. For `CC(C)Sc1ncccc1C(=O)NCc1ccc(CS(C)(=O)=O)cc1` the value was 3.78%. For `Cc1cc(C)n(C2CCCN(C(=O)c3cc(C4CC4)on3)C2)n1` (stereo unspecified) the value was -1.11%; for `CC(C)c1nc2n(n1)CC(NCc1ncc(-c3ccccc3)o1)CC2` (stereo unspecified), -0.361%; for `CC(=O)Nc1ccc(Oc2cc(C)nc(C3CCCNC3)c2)cc1` (stereo unspecified), 2.58%. For `Cn1cc(N2CC3(CCN(Cc4ccccc4)CC3)OCC2=O)cn1` the value was 5.25%; for `Cc1cnc(N2CC[C@@H]3OC(COCC(=O)N(C)C)CC[C@@H]32)nc1` (stereo partly specified), 7.98%; for `Cc1nc(CO[C@@H]2CN(Cc3ccsc3)[C@@H]3COC[C@@H]32)cs1`, 3.04%.

Take `Cc1ccc(C(=O)N2CCOCC3(CCN(C4CCOCC4)C3)C2)o1` (stereo unspecified): the cytotoxicity at 10 µM was -0.152%. Take `c1ccc(CO[C@H]2CO[C@@]3(CCN(Cc4ccoc4)C3)C2)nc1`: the cytotoxicity at 10 µM was -15.3%.

With `c1cncc(CN2CCOC(c3ncn4c(C5CC5)cccc34)C2)c1` (stereo unspecified), the cytotoxicity at 10 µM amounted to 1.79%. The value for `Cc1ccc(CN2C[C@@H]3CN(CC4CCOCC4)CCO[C@@H]3C2)s1` was -12.7%. For `Cc1nc(CN2CCOCC3(CCN(c4ccccn4)C3)C2)cs1` (stereo unspecified) the value was 12.8%; for `O=C1CO[C@@H]2CN(Cc3cccs3)C[C@H]2N1Cc1ccncc1`, 2.08%; for `NCC1CCC(C(NC(=O)c2cccc(F)c2)c2ccccn2)CC1` (stereo unspecified), -6.83%.
